Screening results: PubChem BioAssay, several laboratories
Diaphorase inh: counter-screen for diaphorase-based assays: diaphorase inhibitors and chemical oxidizers | diaphorase resazurin-to-resorufin fluorescence, NADH, 16 min; bacterial (C. kluyveri) enzyme, not human | inhibition, % at 20 µM | 0.69% of 190,000 active;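 active = primary screen inhibition at 20 µM above a set limit, cut at about 50% in these data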;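 note: plate controls were DMSO with full reaction for no effect and wells lacking NADH for full effect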
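Detection: fluorescence of resorufin formed from resazurin, Ex 544/Em 590 nm; test system: Clostridium kluyveri diaphorase enzyme; amount: 0.14 U/mL diaphorase, enzyme working solution; times: 16-min room-temperature incubation before reading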
Redox H2O2 prof: compounds producing H2O2 with reducing agent – biochemical, NIH compound library profiling, artefact control for MLSCN library redox annotation, primary screen; DTT-dependent redox cycling H2O2, phenol red/HRP absorbance; 100% = 100 µM peroxide control, 0% = buffer; activation, % at 10 µM; 0.03% of 200,000 active; AID 878;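 active = activation of at least 50% relative to the plate's high and low controls in the primary single-dose screen; inactive = activation below 50%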;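 note: compound incubated with DTT at 0.8 mM final as the reducing agent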
PfGluPho inh: PfG6PD (Plasmodium falciparum) enzyme inhibition | PfGluPho enzyme, NADPH resazurin-diaphorase fluorescence | inhibition, % at 20 µM | 0.78% of 350,000 active | AID 504690;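 active = inhibition reaching at least a set limit at 20 µM in the primary screen, cut at about 59% in these data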;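 note: 0% = DMSO wells with substrate and 100% = DMSO wells lacking glucose-6-phosphate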
Diaph act CS: counter-screen for diaphorase-based assays: diaphorase activators and chemical reducers; Diaphorase/resazurin coupled assay, resorufin fluorescence, 16 min; stronger effect = higher value; 1 = vehicle wells, 0 = NADH-free wells; activation factor at 20 µM; 0.005% of 190,000 active;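 active = diaphorase activity raised at least twofold by the compound at 20 µM; inactive = activation factor below 2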
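Assay system: bacterial diaphorase enzyme (C. kluyveri) / Input: enzyme 0.07 U/mL final / Medium: 50 mM HEPES pH 7.4 with 4.542 mM MgCl2, 0.005% Tween 20 / Doses: single compound dose of 20 µM, 1% DMSO final / Incubation: 16 min enzyme reaction, ambient temperature / Signal: fluorescence, excitation 544 nm and emission 590 nm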
L major viab: reduces viability of Leishmania major promastigotes; resazurin fluorescence viability; inhibition, % at 10 µM; 9% of 200,000 active;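 note: promastigotes grown with compound for 44 hours at 28 °C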
G6PDH CS: L. mesenteroides G6PDH inhibition counter-screen | Purified L. mesenteroides G6PDH, diaphorase/resazurin coupled fluorescence, 45 min | inhibition, % at 5 µM | 0.12% of 200,000 active | AID 1020
Active calls of the source: *; nt = no result shown. This is one part of a sample in which hits are shown more often than they occur. Cut-off read from the data, not from the text of the source, unless noted: active = inhibition above about 50%; inactive = the rest.

SMILES	Diaphorase inh	Redox H2O2 prof	PfGluPho inh	Diaph act CS	L major viab	G6PDH CS
COc1ccc(OCCN(C)Cc2ccccc2)cc1	12	-1	-4	0.9	12	5
OC(COc1ccc(Cl)cc1)CN1CCCCC1 (stereo not drawn)	-7	0	-8	1.1	89*	2
Cc1cc(C(=O)Nc2ccccc2)oc1C	-10	1	-11	1.1	56*	8
O=[N+]([O-])c1ccc(CN2CCN(Cc3c[nH]c4ccccc34)CC2)cc1	8	-1	-8	0.9	83*	1
CCN1CCc2c(sc(NC(=O)c3ccc(S(=O)(=O)N(C)c4ccccc4)cc3)c2C(=O)NC)C1	nt	nt	23	nt	nt	nt
Cc1ccc(NC(=O)C2CCCN(C(=O)NCc3ccccc3)C2)c(C)c1 (stereo not drawn)	nt	nt	-10	nt	nt	nt
O=C1NC2(CCCCCC2)C(=O)N1Cc1cccc(Cl)c1	nt	nt	-18	nt	nt	nt
O=C(NN=C(Cc1ccccc1)Cc1ccccc1)c1ccccc1O	1	0	-30	1	61*	10
CC1=NOC(=O)/C1=C\c1ccc(-c2ccc(Br)cc2)o1	7	0	48	0.9	62*	2
CCCC[C@H]1COCCS(=O)(=O)N1Cc1ccc(Br)cc1	nt	nt	23	nt	nt	nt
COc1ccc(C(=O)N(C)Cc2ccc(C)o2)cc1OC1CCN(C(C)C)CC1	nt	nt	7	nt	nt	nt
Cc1ccc(Nc2nc(N3CCOCC3)c3ccccc3n2)cc1	22	2	-6	0.8	88*	5
CC(=O)N(C)C[C@H]1Oc2ncc(Br)cc2C(=O)N([C@H](C)CO)C[C@@H]1C	nt	nt	-8	nt	nt	nt
CC(=O)N(Cc1ccccc1)c1nc(-c2ccccc2)cs1	-11	-1	0	1.1	3	15
Cc1ccc(S(=O)(=O)c2c(C)nn(C(C)(C)C)c2OC(=O)C2CCCC2)cc1	23	2	24	0.8	47	5
Cc1ccccc1OCCOc1ccccc1C=C(C#N)C#N	22	0	nt	0.8	78*	3
COc1cccc(C2CC(c3ccc(Br)cc3)=NN2C(=O)c2ccncc2)c1OC (stereo not drawn)	19	0	0	0.8	61*	4
Cc1ccc(C)c(OCCN2CCOCC2)c1	nt	nt	2	nt	nt	nt
Cc1cc(SCC(=O)Nc2c(C)n(C)n(-c3ccccc3)c2=O)n2c(nc3ccccc32)c1C#N	nt	2	nt	nt	87*	nt
C/C(=N\NC(=O)c1ccc([N+](=O)[O-])cc1Cl)c1ccccc1	1	0	-12	1	5	8
OCC1(Cc2ccccc2C(F)(F)F)CCN(Cc2ccc3c(c2)CCO3)CC1	4	-1	-13	1	90*	12
C=CCc1ccccc1OCC(O)CN1CCN(Cc2ccc3c(c2)OCO3)CC1 (stereo not drawn)	7	-1	-8	0.9	93*	-12
O=C(c1nc2ccccn2c1CN1CCC(Cc2ccccc2)CC1)N1CCCC1	3	-2	14	1	69*	10
COc1cccc(C2CC(c3cccc(NS(C)(=O)=O)c3)=NN2C(=O)c2ccccc2)c1OC (stereo not drawn)	6	0	-1	0.9	3	3
O=c1[nH]nc(SCc2ccccc2)n1C1CC2C=CC1C2 (stereo not drawn)	nt	nt	-19	nt	nt	nt
SMILES	Diaphorase inh	Redox H2O2 prof	PfGluPho inh	Diaph act CS	L major viab	G6PDH CS
O=C(c1ccccc1)N1CCN(C(=O)c2ccccc2)c2ccccc21	nt	nt	21	nt	nt	nt
O=C(CCSc1ccc(Cl)cc1)c1cccs1	18	-3	11	0.8	70*	-3
COCCN(CCOC)C(=O)c1cc2sc3ccccc3c2s1	28	-1	11	0.7	-2	1
CCc1ccc2[nH]c(=O)c(C(c3nnnn3CC3CCCO3)N3CCCc4ccccc43)cc2c1 (stereo not drawn)	68*	-3	15	0.3	18	19
COc1cccc(CSc2nc(N)cc(N)n2)c1	nt	nt	-18	nt	nt	nt
OCCCNc1ncnc2oc(-c3ccccc3)c(-c3ccccc3)c12	nt	nt	7	nt	nt	nt
CNCc1ccccc1OCC(=O)Nc1ccccc1	7	0	-11	0.9	-1	-5
CCOc1cc(C(=S)N2CCOCC2)ccc1OC(=O)c1cc(OC)c(OC)c(OC)c1	nt	nt	3	nt	nt	nt
CCOC(=O)CSC1=C(C#N)C(c2ccc3c(c2)OCO3)CC(=O)N1 (stereo not drawn)	14	0	8	0.9	73*	12
CCNc1nc(NCC)nc(N/N=C/c2ccc(O)c(O)c2)n1	61*	-3	-2	0.4	2	19
O=C(CCNC(=O)N1CCn2c1nc1ccccc12)NCc1ccccc1Cl	nt	nt	-34	nt	nt	nt
CCCN(CC(=O)Nc1ccccc1C)C(=O)COc1ccc2c(c1)CCC2	nt	nt	15	nt	nt	nt
COc1ccc2[nH]c(C)c(CN3CCCCC3)c(=O)c2c1	-2	nt	2	1	nt	3
O=C1CN(CC(=O)N2CCCCC2)c2ccccc2O1	13	0	28	0.9	98*	34
Cc1cc(C)nc(NS(=O)(=O)c2ccc(NC(=O)c3cccs3)cc2)n1	-4	0	31	1	-3	12
CCN1CCS/C1=C/C=C/C1=[N+](CC)CCS1	-3	0	-4	1	100*	8
CCn1c(O)c(N=NC2=NC(=O)CS2)c2ccccc21	65*	1	-26	0.3	-7	2
CCN1CCN(C(=O)CCCn2c(C)c3cnn(-c4ccccc4)c(=O)c3c2C)CC1	16	0	9	0.8	69*	-6
CC(C)n1nnnc1SCC(=O)Nc1ccccc1N1CCOCC1	14	nt	0	0.9	nt	2
Cc1ccccc1C(=O)NC1CC2CCCC(C1)N2Cc1ccccc1 (stereo not drawn)	nt	nt	-7	nt	nt	nt
O=C(O)/C(=C\c1ccc(Cl)c([N+](=O)[O-])c1)c1ccc(S(=O)(=O)N2CCCCC2)s1	61*	0	-21	0.4	-3	8
COc1cc(NC(=O)C2C3CCC(O3)C2C(=O)O)cc(OC)c1 (stereo not drawn)	nt	nt	-3	nt	nt	nt
c1ccc(-c2oc3ncnc(NCCCN4CCOCC4)c3c2-c2ccccc2)cc1	24	0	-2	0.8	100*	3
